From ChEMBL document CHEMBL1157161, “N-1H-benzimidazol-5-ylbenzenesulfonamide derivatives as potent hPXR agonists” (Bioorg Med Chem, 2008)

Legend:
[1] = target: T1, Nuclear receptor subfamily 1 group I member 2 (Homo sapiens, UniProt O75469); test: Agonist activity at human pregnane X receptor expressed in HGPXR reporter cells; format: functional, cell-based
T1 sequence (O75469 whole entry): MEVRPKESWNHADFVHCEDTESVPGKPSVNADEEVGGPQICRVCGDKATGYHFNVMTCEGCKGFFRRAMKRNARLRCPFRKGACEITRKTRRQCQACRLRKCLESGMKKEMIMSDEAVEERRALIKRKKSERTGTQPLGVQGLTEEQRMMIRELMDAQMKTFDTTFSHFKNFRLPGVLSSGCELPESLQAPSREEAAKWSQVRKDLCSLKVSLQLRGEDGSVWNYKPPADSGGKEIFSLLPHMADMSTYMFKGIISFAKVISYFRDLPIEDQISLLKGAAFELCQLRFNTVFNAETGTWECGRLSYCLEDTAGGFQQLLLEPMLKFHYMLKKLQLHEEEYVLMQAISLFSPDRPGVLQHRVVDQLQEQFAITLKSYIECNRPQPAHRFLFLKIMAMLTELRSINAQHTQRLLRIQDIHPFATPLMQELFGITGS

Hepatocyte [2] = test: Induction of […] mRNA expression in human hepatocyte FT269 at 1 uM after 24 hrs by RT-PCR relative to control; format: functional
How it was run: (§1)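 Primary adult human hepatocytes from lobectomy segments, plated on collagen in Williams' E/Ham's F-12 (1:1) defined medium; 24 h exposure begun 48 h after plating, vehicle DMSO 0.1%. Total RNA extracted with TRIzol, cDNA from 1 µg using random hexamers (42 °C, 60 min). Target mRNA quantified by real-time PCR in duplicates, comparative Ct method. Result given as fold induction over DMSO-treated cells ± standard error.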

Hepatocyte [3] = test: Induction of […] mRNA expression in human hepatocyte FT272 at 1 uM after 24 hrs by RT-PCR relative to control; format: functional; how it was run: as §1
Hepatocyte [4] = test: Induction of CYP3A4 mRNA expression in human hepatocyte FT269 at 1 uM after 24 hrs by RT-PCR relative to control; format: functional; how it was run: as §1
Hepatocyte [5] = test: Induction of […] mRNA expression in human hepatocyte FT268 at 1 uM after 24 hrs by RT-PCR relative to control; format: functional; how it was run: as §1
Hepatocyte [6] = test: Induction of CYP3A4 mRNA expression in human hepatocyte FT272 at 1 uM after 24 hrs by RT-PCR relative to control; format: functional; how it was run: as §1
Hepatocyte [7] = test: Induction of CYP3A4 mRNA expression in human hepatocyte FT271 at 1 uM after 24 hrs by RT-PCR relative to control; format: functional; how it was run: as §1
Hepatocyte [8] = test: Induction of […] mRNA expression in human hepatocyte FT271 at 1 uM after 24 hrs by RT-PCR relative to control; format: functional; how it was run: as §1
Hepatocyte [9] = test: Induction of CYP3A4 mRNA expression in human hepatocyte FT268 at 1 uM after 24 hrs by RT-PCR relative to control; format: functional; how it was run: as §1
[10] = target: T1, Nuclear receptor subfamily 1 group I member 2; test: Protection of human pregnane X receptor against proteolytic digestion in presence of trypsin

SMILES	EC50 [1]	also measured
O=[N+]([O-])c1ccccc1CS(=O)(=O)Nc1ccc2c(c1)ncn2Cc1ccccc1	428 nM	–
O=[N+]([O-])c1ccccc1S(=O)(=O)Nc1ccc2c(c1)ncn2Cc1ccccc1	271 nM	–
O=[N+]([O-])c1ccc(S(=O)(=O)Nc2ccc3c(c2)ncn3Cc2ccccc2)cc1	336 nM	–
O=C(Nc1ccc2c(c1)ncn2Cc1ccccc1)Nc1ccccc1Cl	1480 nM	–
CCOP(=O)(OCC)C(=Cc1cc(C(C)(C)C)c(O)c(C(C)(C)C)c1)P(=O)(OCC)OCC	–	Ratio (Hepatocyte [2]): 3.74; Ratio (Hepatocyte [3]): 3.91; Ratio (Hepatocyte [4]): 10.9; Ratio (Hepatocyte [5]): 3.26; Ratio (Hepatocyte [6]): 24.01; Ratio (Hepatocyte [7]): 11.84; Ratio (Hepatocyte [8]): 2; Ratio (Hepatocyte [9]): 4.02
O=S(=O)(Nc1ccc2c(c1)ncn2Cc1ccccc1)c1ccc(-c2ccccc2)cc1	388 nM	–
Cc1c(C)c(C)c(S(=O)(=O)Nc2ccc3c(c2)ncn3Cc2ccccc2)c(C)c1C	0.7 nM	EC50 [10]: 8.04 nM; Ratio (Hepatocyte [2]): 14.89; Ratio (Hepatocyte [3]): 11.41; Ratio (Hepatocyte [4]): 29.02; Ratio (Hepatocyte [6]): 32.59; Ratio (Hepatocyte [7]): 14.91; Ratio (Hepatocyte [8]): 4.86
Cc1cc(C)cc(S(=O)(=O)Nc2ccc3c(c2)ncn3Cc2ccccc2)c1	33 nM	–
Cc1cc(C)c(S(=O)(=O)Nc2ccc3c(c2)ncn3Cc2ccccc2)c(C)c1	1.5 nM	EC50 [10]: 8.05 nM; Ratio (Hepatocyte [3]): 7.55; Ratio (Hepatocyte [6]): 31.68; Ratio (Hepatocyte [7]): 15.58; Ratio (Hepatocyte [8]): 1.89
O=C(Cc1ccccc1Cl)Nc1ccc2c(c1)ncn2Cc1ccccc1	515 nM	–
O=C(Cc1ccc2ccccc2c1)Nc1ccc2c(c1)ncn2Cc1ccccc1	> 5000 nM	–
O=S(=O)(Nc1ccc2c(c1)ncn2Cc1ccccc1)c1ccccc1Br	20 nM	–
CCCCCCn1cnc2cc(NS(=O)(=O)c3ccccc3Cl)ccc21	55 nM	–
CCCCCCn1cnc2cc(NS(=O)(=O)c3c(C)c(C)c(C)c(C)c3C)ccc21	13 nM	–
O=S(=O)(Cc1ccccc1Cl)Nc1ccc2c(ccn2Cc2ccccc2)c1	197 nM	–
Cc1c(C)c(C)c(S(=O)(=O)Nc2ccc3c(c2)ncn3-c2ccc3ccccc3c2)c(C)c1C	55 nM	–
CCCc1ccc(S(=O)(=O)Nc2ccc3c(c2)ncn3Cc2ccccc2)cc1	52 nM	–
Cc1ccccc1S(=O)(=O)Nc1ccc2c(c1)ncn2Cc1ccccc1	45 nM	–
O=C(Nc1ccc2c(c1)ncn2Cc1ccccc1)Nc1cccc2ccccc12	> 5000 nM	–
CC(c1ccccc1)n1cnc2cc(NS(=O)(=O)Cc3ccccc3Cl)ccc21 (racemic)	49 nM	EC50 [10]: 809 nM

Further lines, with some results ahead:

EC50 [1]	SMILES	also measured
20 nM	O=S(=O)(Nc1ccc2c(c1)ncn2Cc1ccccc1)c1cccc2ccccc12	–
376 nM	O=S(=O)(Cc1ccccc1Cl)Nc1ccc2ncn(Cc3ccccc3)c2c1	–
340 nM	O=S(=O)(Nc1ccc2ncn(Cc3ccccc3)c2c1)c1ccccc1Cl	–
385 nM	O=S(=O)(Nc1ccc2c(c1)ncn2-c1ccc2ccccc2c1)c1ccccc1Cl	–
> 5000 nM	O=C(Nc1ccc2c(c1)ncn2Cc1ccccc1)Nc1ccccc1[N+](=O)[O-]	–
42 nM	CC(C)(C)c1ccc(S(=O)(=O)Nc2ccc3c(c2)ncn3Cc2ccccc2)cc1	–
217 nM	O=C(Cc1cccc2ccccc12)Nc1ccc2c(c1)ncn2Cc1ccccc1	–
23 nM	O=S(=O)(Nc1ccc2c(c1)ncn2Cc1ccccc1)c1ccccc1Cl	EC50 [10]: 157 nM; Ratio (Hepatocyte [2]): 10.46; Ratio (Hepatocyte [3]): 11.83; Ratio (Hepatocyte [4]): 17.04; Ratio (Hepatocyte [5]): 3.02; Ratio (Hepatocyte [6]): 36.06; Ratio (Hepatocyte [7]): 9.97; Ratio (Hepatocyte [8]): 3.05; Ratio (Hepatocyte [9]): 7.23
176 nM	O=S(=O)(Cc1ccccc1Cl)Nc1ccc2c(c1)ncn2Cc1ccccc1	–
51 nM	O=S(=O)(Nc1ccc2c(c1)ncn2Cc1ccccc1)c1ccc2ccccc2c1	–
101 nM	O=S(=O)(Nc1ccc2c(c1)ncn2Cc1ccccc1)c1ccccc1F	–
